Key:
[1] = target: T1, Retinoic acid receptor RXR-alpha (Homo sapiens, UniProt P19793); test: Effective concentration for lipogenesis induced by retinoid X receptor alpha in C3H10T1/2 clone 8 fibroblast cells
T1 sequence (P19793 whole entry): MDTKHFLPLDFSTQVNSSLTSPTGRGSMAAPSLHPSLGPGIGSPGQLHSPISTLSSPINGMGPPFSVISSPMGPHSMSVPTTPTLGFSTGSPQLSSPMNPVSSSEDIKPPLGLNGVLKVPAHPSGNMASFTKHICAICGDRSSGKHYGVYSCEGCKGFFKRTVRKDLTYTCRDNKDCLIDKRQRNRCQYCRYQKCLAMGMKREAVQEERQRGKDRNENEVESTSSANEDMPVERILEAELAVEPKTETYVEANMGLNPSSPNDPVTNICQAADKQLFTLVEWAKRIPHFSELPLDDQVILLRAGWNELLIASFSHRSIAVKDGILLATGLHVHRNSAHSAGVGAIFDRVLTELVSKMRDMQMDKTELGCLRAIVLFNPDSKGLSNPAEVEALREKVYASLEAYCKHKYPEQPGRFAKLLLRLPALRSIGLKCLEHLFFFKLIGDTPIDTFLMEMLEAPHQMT
Summary of the method: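 Lipogenesis measured in C3H10T1/2 clone 8 fibroblasts as triglyceride accumulation, used as a surrogate marker of RXR activity.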

[2] = Effective concentration for lipogenesis induced by retinoid X receptor alpha in C3H10T1/2 clone 8 fibroblast cells
[3] = Effective concentration for lipogenesis induced by retinoid X receptor alpha in C3H10T1/2 clone 8 fibroblast cells; Partial agonist
[4] = Inhibitory concentration for lipogenesis induced by retinoic acid receptor alpha in C3H10T1/2 clone 8 fibroblast cells
[5] = Effective concentration for retinoic acid receptor alpha induced lipogenesis in C3H10T1/2 clone 8 fibroblast cells

SMILES | EC50 [2] | EC50 [5] | also measured
CC1(C)CCC(C)(C)c2cc(C3CCCc4oc(/C=C/C(=O)O)cc43)ccc21 (stereo unspecified) [(E)-3-[4-(5,5,8,8-Tetramethyl-5,6,7,8-tetrahydro-naphthalen-2-yl)-4,5,6,7-tetrahydro-benzofuran-2-yl]-acrylic acid] | 0.66 µM |  | EC50 [1]: 0.004 µM
C/C(=C\C(=O)O)c1cc2c(o1)CCCC2c1ccc2c(c1)C(C)(C)CCC2(C)C (stereo unspecified) | 0.01 µM |  | 
COc1cc2c(cc1C1CCCc3oc(/C=C/C(=O)O)cc31)C(C)(C)CCC2(C)C (stereo unspecified) [(E)-3-[4-(3-Methoxy-5,5,8,8-tetramethyl-5,6,7,8-tetrahydro-naphthalen-2-yl)-4,5,6,7-tetrahydro-benzofuran-2-yl]-acrylic acid] |  |  | EC50 [3]: 0.123 µM
CCCOc1cc2c(cc1C1CCCc3oc(/C=C/C(=O)O)cc31)C(C)(C)CCC2(C)C (stereo unspecified) [(E)-3-[4-(5,5,8,8-Tetramethyl-3-propoxy-5,6,7,8-tetrahydro-naphthalen-2-yl)-4,5,6,7-tetrahydro-benzofuran-2-yl]-acrylic acid] |  |  | IC50 [4]: > 1 µM; EC50 [3]: 0.04 µM
Cc1oc(/C=C/C(=O)O)cc1Cc1ccc2c(c1)C(C)(C)CCC2(C)C [(E)-3-[5-Methyl-4-(5,5,8,8-tetramethyl-5,6,7,8-tetrahydro-naphthalen-2-ylmethyl)-furan-2-yl]-acrylic acid] | 1 µM | > 1 µM | 

Second part, led by results:

EC50 [2] | EC50 [5] | SMILES | also measured
0.072 µM |  | CC1(C)CCC(C)(C)c2cc(C3CCCc4sc(/C=C/C(=O)O)cc43)ccc21 (stereo unspecified) [(E)-3-[4-(5,5,8,8-Tetramethyl-5,6,7,8-tetrahydro-naphthalen-2-yl)-4,5,6,7-tetrahydro-benzo[b]thiophen-2-yl]-acrylic acid] | 
0.749 µM | > 10 µM | CC1(C)CCC(C)(C)c2cc(C3CCCc4oc(/C=C/C(=O)O)nc43)ccc21 (stereo unspecified) [(E)-3-[4-(5,5,8,8-Tetramethyl-5,6,7,8-tetrahydro-naphthalen-2-yl)-4,5,6,7-tetrahydro-benzooxazol-2-yl]-acrylic acid] | 
3 µM |  | Cc1cc2c(cc1C1CCCc3oc(/C=C/C(=O)O)cc31)C(C)(C)CCC2(C)C (stereo unspecified) [(E)-3-[4-(3,5,5,8,8-Pentamethyl-5,6,7,8-tetrahydro-naphthalen-2-yl)-4,5,6,7-tetrahydro-benzofuran-2-yl]-acrylic acid] | 
 | 0.057 µM | CC1(C)CCC(C)(C)c2cc(Cc3coc(/C=C/C(=O)O)c3)ccc21 [(E)-3-[4-(5,5,8,8-Tetramethyl-5,6,7,8-tetrahydro-naphthalen-2-ylmethyl)-furan-2-yl]-acrylic acid] | 
0.005 µM |  | CC1(C)CCC(C)(C)c2cc(C3CCCc4oc(C=C5SC(O)=NC5=O)cc43)ccc21 (stereo unspecified) [5-[1-[4-(5,5,8,8-Tetramethyl-5,6,7,8-tetrahydro-naphthalen-2-yl)-4,5,6,7-tetrahydro-benzofuran-2-yl]-meth-(E)-ylidene]-thiazolidine-2,4-dione] | 
0.022 µM | > 10 µM | CN1Cc2oc(/C=C/C(=O)O)cc2C(c2ccc3c(c2)C(C)(C)CCC3(C)C)C1 (stereo unspecified) | 
